# Test results published in PubChem BioAssay.
# The other results are listed elsewhere or left out. Activity calls are given as the source filed them.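 Rule for the calls: active = mean inhibition across replicates above the hit cutoff set in the primary screen (cut at about 30% in these data); inactive = the rest.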
# Target: (Lyso)-N-acylphosphatidylethanolamine lipase (Mus musculus) (UniProt Q8VD66)
# Experiment: mouse ABHD4 hydrolase blockers, triplicate – biochemical, fluorescence polarization, confirmation (AID 720658);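 note: 0% = wild-type ABHD4 with DMSO and 100% = catalytically dead S159A mutant with DMSO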
# Conditions: purified mABHD4, FP-Rh probe fluorescence polarization; at 8.92 µM; stronger effect = higher value
# Method in brief: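 Test system – wild-type mouse ABHD4 · Doses – single nominal compound dose 8.92 µM, 0.89% DMSO final · Also added – FP-Rh activity-based probe · Technique – fluorescence polarization, excitation 525 nm, emission 598 nm · Incubation – 45 min compound pretreatment plus 60 min FP-Rh labeling, 25 °C · Medium – HEPES-saline buffer with 0.01% Pluronic F-127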
# (Lyso)-N-acylphosphatidylethanolamine lipase (Mus musculus), sequence (Q8VD66 whole entry, looked up): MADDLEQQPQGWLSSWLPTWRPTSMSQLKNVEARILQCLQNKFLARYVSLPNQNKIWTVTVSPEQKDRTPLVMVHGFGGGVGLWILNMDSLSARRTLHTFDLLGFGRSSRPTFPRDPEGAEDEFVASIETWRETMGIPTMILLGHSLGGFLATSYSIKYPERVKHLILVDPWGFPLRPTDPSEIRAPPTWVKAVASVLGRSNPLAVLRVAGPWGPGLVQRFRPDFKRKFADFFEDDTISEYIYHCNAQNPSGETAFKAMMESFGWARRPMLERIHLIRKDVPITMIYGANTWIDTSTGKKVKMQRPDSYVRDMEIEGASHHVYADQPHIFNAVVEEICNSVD
row,Structure (SMILES),inhibition
1,CCOC(=O)C1=C(C)N=C2c3ccccc3C(=O)C2C1c1ccc(Br)cc1 (stereo not given),44.8% (active)
2,CCN1C(=O)/C(=C2/Sc3ccccc3N2CCCS(=O)(=O)O)SC1=S,24.3% (inactive)
3,Cc1cccc(N2CCN(Cc3nc(C4CC4)no3)CC2)n1,-2.12% (inactive)
4,Oc1ccc(/C=N/Nc2ccc(C(F)(F)F)cn2)cc1O,34% (active)
5,O=C(O)c1ccc(N/N=C/c2cn(-c3ccccc3)nc2-c2cccs2)cc1,57.4% (active)
6,CC(C)(C)C(=O)OCc1nc(-c2ccc(O)c(O)c2)cs1,28.1% (inactive)
7,Cc1ccc(NC(=O)Cc2nc(COC(=O)C(C)NS(=O)(=O)c3ccc(C)cc3)cs2)cc1 (stereo not given),7.11% (inactive)
8,CC1CCN(c2ccc(C(=O)O)cc2NS(=O)(=O)c2ccc(Br)s2)CC1,47.5% (active)
9,O=C(O)c1cc([N+](=O)[O-])c(Nc2cccc3ccccc23)c([N+](=O)[O-])c1,39.9% (active)
10,COc1ccc(Br)cc1/C=N/Nc1ccc(Cl)c(C(=O)O)c1,32.5% (active)
11,COc1ccc2nc(Nc3nc4ccc(NC(C)=O)cc4s3)sc2c1,39.4% (active)
12,c1ccc2sc(NN=C3CCCC3)nc2c1,-1.86% (inactive)
13,COc1ccc(Br)cc1/C=N/Nc1ccc(S(=O)(=O)Nc2ccccc2C(=O)O)cc1[N+](=O)[O-],20.7% (inactive)
14,CC(=O)Oc1ccc(N(C(C)=O)S(=O)(=O)c2ccc3ccccc3c2)cc1Br,30.6% (active)
15,O=[N+]([O-])c1cc(Br)c(O)c(/C=N/Nc2nc3ccccc3s2)c1,69.5% (active)
